# Assay results taken from ChEMBL document CHEMBL1129794, “Synthesis and evaluation of 2-[(5-methylbenz-1-ox-4-azin-6-yl)imino]imidazoline, a potent, peripherally acting alpha 2 adrenoceptor agonist” (J Med Chem, 1996).
# Columns and labels:
# [1] = molecular target: T1, Alpha-2C adrenergic receptor (Homo sapiens, UniProt P18825); assay: Compound was tested in vitro for binding affinity against Alpha-2C adrenergic receptor from cloned human C-2 receptor transfected into Chinese hamster ovary (CHO) cells; format: cell-based
# T1 sequence (P18825 whole entry): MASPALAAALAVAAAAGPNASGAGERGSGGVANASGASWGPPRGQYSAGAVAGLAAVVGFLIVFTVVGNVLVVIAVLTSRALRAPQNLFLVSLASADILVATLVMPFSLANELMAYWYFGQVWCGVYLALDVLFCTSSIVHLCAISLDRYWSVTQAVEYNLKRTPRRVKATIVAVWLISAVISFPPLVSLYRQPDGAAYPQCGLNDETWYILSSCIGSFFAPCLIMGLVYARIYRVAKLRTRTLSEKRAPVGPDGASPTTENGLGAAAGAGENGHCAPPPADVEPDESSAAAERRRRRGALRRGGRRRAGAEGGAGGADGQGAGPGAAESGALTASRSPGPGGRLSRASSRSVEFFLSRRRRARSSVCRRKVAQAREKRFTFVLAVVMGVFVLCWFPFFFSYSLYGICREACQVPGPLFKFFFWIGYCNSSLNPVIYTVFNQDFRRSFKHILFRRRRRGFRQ
# Summary of the method: (§1)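 Membrane binding using cloned receptors expressed in transfected CHO cells: alpha-2A human C-10, alpha-2B rat RNG, alpha-2C human C-2.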
# [2] = molecular target: T2, Adrenergic receptor alpha-1 (Homo sapiens, UniProt P35348+P25100+P35368); assay: Compound was tested for binding affinity based on dissociation constant of Alpha-1 adrenergic receptor; format: protein assay
# T2 sequence (P35348 whole entry): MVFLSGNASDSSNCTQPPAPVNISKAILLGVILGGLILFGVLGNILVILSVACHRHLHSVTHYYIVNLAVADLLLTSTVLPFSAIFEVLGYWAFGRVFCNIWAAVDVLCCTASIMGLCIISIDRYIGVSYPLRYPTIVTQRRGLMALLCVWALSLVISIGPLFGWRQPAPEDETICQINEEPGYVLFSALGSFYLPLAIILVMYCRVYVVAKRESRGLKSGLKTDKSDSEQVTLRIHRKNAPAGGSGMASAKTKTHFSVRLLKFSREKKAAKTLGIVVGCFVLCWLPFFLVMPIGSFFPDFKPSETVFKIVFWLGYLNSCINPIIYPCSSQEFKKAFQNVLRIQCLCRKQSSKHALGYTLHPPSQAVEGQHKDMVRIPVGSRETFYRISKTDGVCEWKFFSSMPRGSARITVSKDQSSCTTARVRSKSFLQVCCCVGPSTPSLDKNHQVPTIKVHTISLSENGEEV
# T2 sequence (P25100 whole entry): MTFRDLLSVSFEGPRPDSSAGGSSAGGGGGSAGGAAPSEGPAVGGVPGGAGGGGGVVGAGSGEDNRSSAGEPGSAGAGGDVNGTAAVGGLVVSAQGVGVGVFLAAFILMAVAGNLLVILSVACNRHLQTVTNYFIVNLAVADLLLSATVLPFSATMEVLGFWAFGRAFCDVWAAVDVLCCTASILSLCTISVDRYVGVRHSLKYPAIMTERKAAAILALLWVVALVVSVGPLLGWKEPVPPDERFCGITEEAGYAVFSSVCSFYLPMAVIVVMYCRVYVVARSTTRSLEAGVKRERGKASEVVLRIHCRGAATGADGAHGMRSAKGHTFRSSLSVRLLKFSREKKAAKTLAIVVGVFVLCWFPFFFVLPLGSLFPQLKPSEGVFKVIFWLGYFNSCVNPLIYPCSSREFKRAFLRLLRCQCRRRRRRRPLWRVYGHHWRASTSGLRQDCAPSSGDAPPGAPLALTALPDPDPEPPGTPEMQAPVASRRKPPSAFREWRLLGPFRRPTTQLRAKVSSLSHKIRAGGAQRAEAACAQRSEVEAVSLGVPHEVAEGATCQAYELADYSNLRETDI
# T2 sequence (P35368 whole entry): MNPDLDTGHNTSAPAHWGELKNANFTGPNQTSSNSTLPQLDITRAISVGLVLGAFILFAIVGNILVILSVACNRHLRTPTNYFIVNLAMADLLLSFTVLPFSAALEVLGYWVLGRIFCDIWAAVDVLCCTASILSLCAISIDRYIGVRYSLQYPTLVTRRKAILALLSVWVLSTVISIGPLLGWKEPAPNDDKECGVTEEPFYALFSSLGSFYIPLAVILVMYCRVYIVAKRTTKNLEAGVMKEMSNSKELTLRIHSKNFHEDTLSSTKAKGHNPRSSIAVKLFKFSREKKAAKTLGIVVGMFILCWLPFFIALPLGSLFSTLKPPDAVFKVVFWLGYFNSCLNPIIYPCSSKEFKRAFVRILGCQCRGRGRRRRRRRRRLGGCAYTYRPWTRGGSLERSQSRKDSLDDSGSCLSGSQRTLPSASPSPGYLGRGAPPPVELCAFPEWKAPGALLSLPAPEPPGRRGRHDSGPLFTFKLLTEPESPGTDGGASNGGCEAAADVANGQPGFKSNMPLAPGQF
# [3] = molecular target: T3, Alpha-2A adrenergic receptor (Homo sapiens, UniProt P08913); assay: Compound was tested in vitro for binding affinity against Alpha-2A adrenergic receptor from cloned human C-10 receptor transfected into Chinese hamster ovary (CHO) cells; format: cell-based; summary of the method: as §1
# T3 sequence (P08913 whole entry): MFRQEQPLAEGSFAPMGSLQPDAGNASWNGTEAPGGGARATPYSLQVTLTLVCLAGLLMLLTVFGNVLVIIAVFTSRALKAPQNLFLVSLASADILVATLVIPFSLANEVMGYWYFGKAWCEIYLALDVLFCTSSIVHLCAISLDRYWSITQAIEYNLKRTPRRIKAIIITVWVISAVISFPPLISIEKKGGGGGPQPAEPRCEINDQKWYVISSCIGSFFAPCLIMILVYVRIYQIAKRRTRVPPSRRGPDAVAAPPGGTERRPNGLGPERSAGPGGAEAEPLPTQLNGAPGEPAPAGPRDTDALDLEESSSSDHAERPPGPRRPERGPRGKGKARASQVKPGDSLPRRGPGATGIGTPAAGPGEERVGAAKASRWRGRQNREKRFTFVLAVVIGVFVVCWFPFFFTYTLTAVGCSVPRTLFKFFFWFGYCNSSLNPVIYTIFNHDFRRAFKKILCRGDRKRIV
# [4] = pKa value determined in the presence of the partition solvent for guanidine subunit.; format: physicochemical
# Summary of the method: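 Potentiometric titration: compound dissolved, solution titrated to predetermined final pH; pKa measured in water and again with octanol or dodecane added before titration; log P derived from shift between aqueous pKa and pKa in presence of partition solvent.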
# [5] = molecular target: T4, Alpha-2B adrenergic receptor (Rattus norvegicus, UniProt P19328); assay: Compound was tested in vitro for binding affinity against Alpha-2B adrenergic receptor from cloned rat RNG receptor transfected into Chinese hamster ovary (CHO) cells; format: cell-based; summary of the method: as §1
# T4 sequence (P19328 whole entry): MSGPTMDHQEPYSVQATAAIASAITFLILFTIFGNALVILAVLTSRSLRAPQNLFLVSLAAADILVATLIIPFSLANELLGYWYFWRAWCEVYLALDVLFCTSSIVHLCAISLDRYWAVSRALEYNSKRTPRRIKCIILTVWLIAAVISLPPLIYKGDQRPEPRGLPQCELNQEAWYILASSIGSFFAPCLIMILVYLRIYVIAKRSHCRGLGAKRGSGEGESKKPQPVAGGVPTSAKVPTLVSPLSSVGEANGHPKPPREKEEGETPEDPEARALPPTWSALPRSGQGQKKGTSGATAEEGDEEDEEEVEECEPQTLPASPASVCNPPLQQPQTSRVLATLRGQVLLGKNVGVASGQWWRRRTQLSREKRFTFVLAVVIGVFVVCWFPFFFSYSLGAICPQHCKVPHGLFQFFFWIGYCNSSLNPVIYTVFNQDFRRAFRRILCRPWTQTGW
# [6] = molecular target: T5, Adrenergic receptor alpha-2 (Homo sapiens, UniProt P08913+P18825+P18089); assay: Compound was tested for concentration that produced 50% contractile response relative to maximum response to norepinephrine for Alpha-2 adrenergic receptor in rabbit vas deferens; format: functional, tissue-based, Oryctolagus cuniculus; settings: target entry is the homologue from another species
# T5 sequence (P08913 whole entry): T3 sequence (P08913 whole entry)
# T5 sequence (P18825 whole entry): T1 sequence (P18825 whole entry)
# T5 sequence (P18089 whole entry): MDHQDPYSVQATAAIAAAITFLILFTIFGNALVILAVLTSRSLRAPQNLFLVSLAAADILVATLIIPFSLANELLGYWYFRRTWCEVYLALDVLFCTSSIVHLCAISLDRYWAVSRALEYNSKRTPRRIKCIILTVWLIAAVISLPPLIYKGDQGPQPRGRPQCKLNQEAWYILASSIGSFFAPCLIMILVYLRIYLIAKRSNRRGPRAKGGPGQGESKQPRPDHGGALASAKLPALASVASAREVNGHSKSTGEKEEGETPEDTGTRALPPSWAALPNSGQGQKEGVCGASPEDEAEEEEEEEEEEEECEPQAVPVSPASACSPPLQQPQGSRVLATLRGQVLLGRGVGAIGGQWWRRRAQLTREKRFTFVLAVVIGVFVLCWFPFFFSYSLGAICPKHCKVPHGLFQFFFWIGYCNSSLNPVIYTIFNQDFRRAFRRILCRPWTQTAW
Ki [1] [nM],Ki [2] [nM],pKa [4],EC50 [6] [nM],SMILES,Ki [3] [nM],Ki [5] [nM]
30,180,–,–,Nc1cc(Cl)c(N=C2NCCN2)c(Cl)c1 [APRACLONIDINE],–,–
120,–,11.3,3.5,Cc1c(NC2=NCCN2)ccc2c1NCCN2,–,–
–,470,11.1,1.2,Cc1c(NC2=NCCN2)ccc2c1NCCO2,–,–

SMILES,Ki [1] [nM],Ki [2] [nM],pKa [4],EC50 [6] [nM],Ki [3] [nM],Ki [5] [nM]
Cc1c(NC2=NCCN2)ccc2nccnc12,27,–,9.4,0.26,2,17
